Screening results deposited in PubChem BioAssay by Johns Hopkins Ion Channel Center.
KCNK9 inh: blocks the human KCNK9 two-pore domain potassium channel | Q9NPC2 | B-score at 10 µM | hit rate 1.2% among 310,000 | HEK293 KCNK9, FluxOR thallium flux fluorescence; hits give low values | AID 488922;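 active = ratio B-score over 3 SD below the library mean, with starting fluorescence within 5 SD of its mean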;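 also: negative B-score means less thallium flux so channel inhibition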
Kir21 block: Kir2.1 (mouse) channel inhibition. P35561. HEK293-Kir2.1, FluxOR thallium flux fluorescence; hits give low values. B-score at 10 µM. hit rate 0.85% among 310,000;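 active = fluorescence ratio B-score at or below minus 3 SD of library scores, with starting-brightness B-score within 2 SD, cut at about -4.2 in these data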;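 also: channel flux triggered by added potassium and thallium sulfate stimulus; B-score of peak minus minimum fluorescence over baseline after thallium stimulus; more negative B-score means stronger Kir2.1 block with less thallium influx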
KCNK3 block: human KCNK3 channel inhibition, primary screen | O14649 | CHO-KCNK3 thallium flux, FluxOR fluorescence; hits give low values | B-score at 10 µM | hit rate 0.84% among 340,000 | AID 602410;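 active = B-score under library mean minus 4 SD, starting fluorescence ratio at most library mean plus 5 SD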;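 also: more negative B-score means stronger inhibition of thallium flux through KCNK3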
hERG rescue: hERG (human) protection from proarrhythmic block. Q12809. CHO-hERG, FluxOR thallium flux, dofetilide IC70 present. activation (rescue from dofetilide block), less the hit threshold, % at 10 µM. hit rate 0.51% among 310,000. AID 1511;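 active = activation above the mean of controls blocked by dofetilide plus 5 SD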;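 also: thallium influx through hERG after potassium depolarization seen as dye fluorescence rise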
KCNQ1 block: human KCNQ1 channel inhibition; hit rate 1.3% among 310,000; AID 2642; B-score at 10 µM; CHO-K1 KCNQ1, FluxOR thallium flux fluorescence; hits give high values; P51787;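 active = compounds whose thallium flux B-score, printed positive for inhibition, exceeds three library SD while starting fluorescence stays within three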;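 also: channel opened by potassium depolarization with thallium stimulus after 20 min compound exposure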
KCNQ1 pot: potentiates or activates the human KCNQ1 potassium channel; P51787; CHO-K1 KCNQ1, thallium flux FluxOR fluorescence; hits give high values; B-score at 10 µM; hit rate 0.35% among 310,000; AID 2648;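 active = fluorescence ratio B-score, a plate-corrected score, at least three library SD, with initial intensity B-score within 5 SD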
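System: CHO-K1 cells stably expressing KCNQ1 / Medium: assay buffer for compound exposure, DMSO matched across wells / Reagent: thallium- and potassium-containing depolarizing buffer / Compound: one concentration, matched DMSO / Incubation: 20 min compound pretreatment at room temperature / Measured by: kinetic FluxOR fluorescence, 10 s baseline plus 110 s post-stimulus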
KCNK9 inh conf: confirmation of human KCNK9 potassium channel inhibitors; inhibition, % at 10 µM; hit rate 43% among 4,900; HEK293 KCNK9 cells, FluxOR thallium flux fluorescence; shares compounds with KCNK9 inh;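 active = thallium signal inhibited by more than 5 SD of the compound-free buffer control wells, on both duplicate plates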;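 also: 0% = assay buffer control wells without compound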
Kir21 sel: mouse Kir2.1 off-target activity of KCNK9 modulators; shares compounds with KCNK9 inh; Kir2.1 cells, FluxOR thallium flux fluorescence; inhibition, % at 10 µM; hit rate 4% among 4,900; AID 492993;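 active = thallium signal drop more than 5 SD beyond the mean of the no-compound control wells, seen in both duplicate plates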;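 also: signal is fluorescence rise after thallium addition divided by baseline fluorescence; plate controls were assay buffer only for no effect and full block by chlorpromazine control for full effect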
HEK293 Tl ctr: second counter-screen for KCNK9 modulators: effect in non-induced cells; shares compounds with KCNK9 inh; non-induced KCNK9-HEK293, FluxOR thallium flux; inhibition, % at 10 µM; hit rate 40% among 4,900;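 active = thallium signal drop beyond 5 SD of the untreated control mean, on both duplicate plates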;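 also: plate controls were buffer only IC0 wells for no effect and SID17386958 at its maximal inhibitory level for full effect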
* marks the source's active call; other numbers are inactive results. Hits are enriched below; roughly 3.7% of the tested compounds scored in any of these assays.

For CC(C)(C)n1nnnc1C(c1ccc(F)cc1)N(Cc1ccc(F)cc1)Cc1ccco1 (stereo not drawn) the results were KCNK9 inh -15*, Kir21 block -0.17, KCNK3 block inactive, hERG rescue -15.1, KCNQ1 block 7*, KCNQ1 pot inactive, KCNK9 inh conf 71.5%*, Kir21 sel inactive and HEK293 Tl ctr 40.0%*.
COc1cccc(-n2cc(CN(C)Cc3nc(Cc4cccc(F)c4)no3)cn2)c1 was read as KCNK9 inh inactive, Kir21 block -0.38, KCNK3 block inactive, hERG rescue -18.6, KCNQ1 block inactive, KCNQ1 pot inactive, KCNK9 inh conf inactive, Kir21 sel inactive and HEK293 Tl ctr inactive.
For COc1ccc(N(C)S(=O)(=O)c2ccc(Cl)c(C(=O)NNC(=O)c3ccccc3O)c2)cc1 the results were KCNK3 block inactive.
Screening CCOCc1c(C(=O)NC2=Nc3ccccc3NC(CC)=C2C(=O)OCC)oc2ccccc12 returned KCNK9 inh -16.4*, Kir21 block -2.5, KCNK3 block inactive, hERG rescue -4.7, KCNQ1 block inactive, KCNQ1 pot inactive, KCNK9 inh conf 47.0%*, Kir21 sel inactive and HEK293 Tl ctr inactive.
Screening COc1ccc(NC(=O)CCCN2C(=O)CN(C)C2=O)cc1Cl returned KCNK3 block inactive.
CC(C)Cc1ccc(C(C)C(=O)OCC(=O)c2c[nH]c3ccccc23)cc1 (stereo not drawn) was read as KCNK9 inh -10.2*, Kir21 block -1.88, KCNK3 block inactive, hERG rescue -4.3, KCNQ1 block inactive, KCNQ1 pot inactive, KCNK9 inh conf 24.5%*, Kir21 sel inactive and HEK293 Tl ctr 41.5%*.
For C=C1c2nc3ccccc3n2C=C(c2ccc(C)cc2)N1c1ccccc1 the results were KCNK3 block inactive.
Screening Cc1ccc(C)c(N2CCN(C(=O)C3CCCCN3S(=O)(=O)c3ccc(F)cc3)CC2)c1 (stereo not drawn) returned KCNK9 inh -18.9*, Kir21 block -0.1, KCNK3 block inactive, hERG rescue -6.0, KCNQ1 block inactive, KCNQ1 pot inactive, KCNK9 inh conf 29.5%*, Kir21 sel inactive and HEK293 Tl ctr 30.0%*.
`CCOC(=O)C1=C(C)N=C2SC(C)C(=O)N2C1c1ccc(OC(C)=O)c(OCC)c1` (stereo not drawn) gave KCNK9 inh inactive, Kir21 block -1.46, hERG rescue -8.8, KCNQ1 block inactive and KCNQ1 pot inactive.
Screening Cc1ccc(-n2cccn2)c(CN2CCC(CO)(CCc3ccccc3)CC2)c1 returned KCNK9 inh inactive, Kir21 block -2.1, KCNK3 block inactive, hERG rescue -10.8, KCNQ1 block inactive and KCNQ1 pot inactive.
`O=C(NCc1ccccn1)C1CCCN(S(=O)(=O)c2cc(Cl)ccc2Cl)C1` (stereo not drawn) gave KCNK3 block inactive.
Screening Cn1c(C(=O)NN)cc2cc(OCc3ccccc3)ccc21 returned KCNK9 inh inactive, Kir21 block -1.63, KCNK3 block inactive, hERG rescue -6.6, KCNQ1 block inactive and KCNQ1 pot inactive.
Screening COc1cc(C)c(C(=O)Oc2cc(C)c(C(=O)O)c(O)c2C)c(OC)c1C returned KCNK9 inh inactive, Kir21 block -0.02, KCNK3 block inactive, hERG rescue -9.2, KCNQ1 block inactive, KCNQ1 pot inactive, KCNK9 inh conf inactive, Kir21 sel inactive and HEK293 Tl ctr inactive.
Screening CC(NC(=O)/C(C#N)=C/c1ccc(C(=O)O)cc1)c1ccccc1 (stereo not drawn) returned KCNK9 inh inactive, Kir21 block 0.01, KCNK3 block inactive, hERG rescue -12.3, KCNQ1 block inactive, KCNQ1 pot inactive, KCNK9 inh conf inactive, Kir21 sel inactive and HEK293 Tl ctr inactive.
For CCOC(=O)c1cnn(-c2nc(CC)nc3sc4c(c23)CCC4)c1N the results were KCNK9 inh -10.2*, Kir21 block -0.55, KCNK3 block inactive, hERG rescue -6.3, KCNQ1 block inactive, KCNQ1 pot inactive, KCNK9 inh conf 36.0%*, Kir21 sel inactive and HEK293 Tl ctr inactive.
Screening Cc1ccc(-c2cccc(C(=O)NCc3ccccc3)n2)c2ccccc12 returned KCNK9 inh inactive, Kir21 block 0.83, KCNK3 block inactive, hERG rescue -13.2, KCNQ1 block inactive, KCNQ1 pot inactive, KCNK9 inh conf inactive, Kir21 sel inactive and HEK293 Tl ctr inactive.
For COc1cc(C)ccc1Oc1ccc([N+](=O)[O-])cc1 the results were KCNK3 block inactive.
Screening CCCCCCC(C)n1[nH]c(=O)c2c(C)cc(C)nc21 (stereo not drawn) returned KCNK9 inh inactive, Kir21 block -0.76, KCNK3 block inactive, hERG rescue -12.1, KCNQ1 block inactive and KCNQ1 pot inactive.
`Cc1ccc2c(c1)N(C(=O)CCC(=O)N1CCN(c3cccc(C)c3C)CC1)CCO2` gave KCNK9 inh inactive, Kir21 block 0.83, KCNK3 block inactive, hERG rescue -14.0, KCNQ1 block inactive, KCNQ1 pot inactive, KCNK9 inh conf inactive, Kir21 sel inactive and HEK293 Tl ctr inactive.
Screening O=C1CC(=C(c2ccccc2)c2ccccc2)C(=O)N1CCN1CCN(c2cccc(Cl)c2)CC1 returned KCNK9 inh inactive, Kir21 block -0.87, KCNK3 block inactive, hERG rescue -5.1, KCNQ1 block inactive, KCNQ1 pot inactive, KCNK9 inh conf inactive, Kir21 sel inactive and HEK293 Tl ctr inactive.
For Cc1ccc(S(=O)(=O)NC(=O)c2ccc(-c3ccc(C)c4ccccc34)o2)cc1 the results were KCNK9 inh inactive, Kir21 block 0.46, KCNK3 block inactive, hERG rescue -19.3, KCNQ1 block inactive, KCNQ1 pot inactive, KCNK9 inh conf inactive, Kir21 sel inactive and HEK293 Tl ctr inactive.
